Reference: ChEMBL document CHEMBL1649280, “Activity of the novel peptide arminin against multiresistant human pathogens shows the considerable potential of phylogenetically ancient organisms as drug sources” (Antimicrob Agents Chemother, 2009)
Active and inactive are the calls of the source. The calls are words filed in the database; no cut-off is given here.

Key:
Enterococcus faecalis = assay: Antibacterial activity against vancomycin-resistant Enterococcus faecalis ATCC 51299 after 2 hrs; format: functional
Escherichia coli [1] = assay: Antibacterial activity against Escherichia coli DH5alpha by microdilution susceptibility assay in presence of 200 mM of sodium chloride; format: functional, organism-based; conditions: DH5[alpha]
Procedure, shortened: (§1)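 Microdilution susceptibility assay in 10 mM sodium phosphate pH 7.4 with 0, 75, 150 or 200 mM NaCl. Activity relative to 0 mM NaCl (set to 1). Mean with standard deviation of two independent experiments, each in duplicate.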

Staphylococcus aureus [2] = assay: Antibacterial activity against methicillin-resistant Staphylococcus aureus 358 after 2 hrs; format: functional
Klebsiella pneumoniae [3] = assay: Antibacterial activity against vancomycin-resistant ESBL-producing Klebsiella pneumoniae GF1 after 2 hrs; format: functional
Enterococcus faecium [4] = assay: Antibacterial activity against vancomycin-resistant Enterococcus faecium 356 after 2 hrs
Staphylococcus aureus [5] = assay: Antibacterial activity against methicillin-resistant Staphylococcus aureus ATCC 43300 after 2 hrs; format: functional
Staphylococcus aureus [6] = assay: Antibacterial activity against Staphylococcus aureus ATCC 12600 assessed as destruction and detachment of peripheral cell wall at 410 uM after 1.5 hrs by transmission electron microscopy; format: functional, organism-based
Procedure, shortened: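 S. aureus grown to OD₆₀₀ 0.1, washed twice in 10 mM sodium phosphate pH 7.4 with 1% tryptic soy broth, concentrated to OD₆₀₀ 3.0 (~10⁸ bacteria/ml). Incubated with peptide at 41 or 410 μM for 1.5 h at 37°C with rocking; solvent-only control. CFU plated as growth check. Rest fixed 2 h 1:1 with 10% glutaraldehyde, examined by transmission electron microscopy.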

Klebsiella pneumoniae [7] = assay: Antibacterial activity against vancomycin-resistant ESBL-producing Klebsiella pneumoniae ATCC 700603 after 2 hrs; format: functional
Priestia megaterium [8] = assay: Antibacterial activity against Bacillus megaterium ATCC 14581 by microdilution susceptibility assay in presence of 200 mM of sodium chloride; format: functional, organism-based; procedure, shortened: as §1
Priestia megaterium [9] = assay: Antibacterial activity against Bacillus megaterium ATCC 14581 after 2 hrs; format: functional
Enterococcus faecium [10] = assay: Antibacterial activity against vancomycin-resistant Enterococcus faecium 354 after 2 hrs
Escherichia coli [11] = assay: Antibacterial activity against Escherichia coli DH5alpha by microdilution susceptibility assay in presence of 75 mM of sodium chloride; format: functional, DH5[alpha]
Procedure, shortened: (§2)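 Microdilution susceptibility assay in 10 mM sodium phosphate buffer, pH 7.4, with NaCl at 0, 75, 150 or 200 mM. Activity is expressed relative to the activity in buffer without NaCl, which is set to 1. Values are means with standard deviations of two independent experiments, each run in duplicate.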

Enterococcus faecium [12] = assay: Antibacterial activity against vancomycin-resistant Enterococcus faecium G70 after 2 hrs
[13] = Toxicity in human RBC assessed as hemolysis at 250 uM after 1 hr; format: cell-based; conditions: erythrocyte
Procedure, shortened: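 Human red blood cells were exposed to peptide serially diluted twofold from 250 μM in 50 mM sodium phosphate-150 mM NaCl, pH 7.4, for 1 h. Distilled water gave maximal lysis; buffer with peptide solvent gave spontaneous lysis. Absorbance of diluted supernatants was read at 405 nm. Values are means of two independent experiments, each in duplicate.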

Klebsiella pneumoniae [14] = assay: Antibacterial activity against vancomycin-resistant ESBL-producing Klebsiella pneumoniae GF7 after 2 hrs; format: functional
Staphylococcus aureus [15] = assay: Antibacterial activity against Staphylococcus aureus ATCC 12600 after 2 hrs; format: functional
Staphylococcus aureus [16] = assay: Antibacterial activity against methicillin-resistant Staphylococcus aureus after 2 hrs
Priestia megaterium [17] = assay: Antibacterial activity against Bacillus megaterium ATCC 14581 by microdilution susceptibility assay in presence of 75 mM of sodium chloride; format: functional; procedure, shortened: as §2
Escherichia coli [18] = assay: Antibacterial activity against vancomycin-resistant ESBL-producing Escherichia coli E4 after 2 hrs; format: functional
Enterococcus faecium [19] = assay: Antibacterial activity against vancomycin-resistant Enterococcus faecium G71 after 2 hrs
Escherichia coli [20] = assay: Antibacterial activity against vancomycin-resistant ESBL-producing Escherichia coli E9 after 2 hrs; format: functional
Staphylococcus aureus [21] = assay: Antibacterial activity against Staphylococcus aureus ATCC 12600 by microdilution susceptibility assay in presence of 75 mM of sodium chloride; format: functional; procedure, shortened: as §2
Staphylococcus aureus [22] = assay: Antibacterial activity against methicillin-resistant Staphylococcus aureus ATCC 33393 after 2 hrs; format: functional
Escherichia coli [23] = assay: Antibacterial activity against Escherichia coli DH5alpha after 2 hrs; format: functional, DH5[alpha]
Staphylococcus aureus [24] = assay: Antibacterial activity against Staphylococcus aureus ATCC 12600 by microdilution susceptibility assay in presence of 200 mM of sodium chloride; format: functional, organism-based; procedure, shortened: as §1
Staphylococcus aureus [25] = assay: Antibacterial activity against methicillin-resistant Staphylococcus aureus 344 after 2 hrs; format: functional

H-KPWRFRRAIRRVRWRKVAPYIPFVVKTVGKK-OH
LD90 (Enterococcus faecalis): 0.8 µM | MBC (Enterococcus faecalis; Enterococcus faecalis, ATCC 51299, 2 h): 1.6 µM | Activity (Escherichia coli [1]): Active | LD90 (Staphylococcus aureus [2]): 0.2 µM | MBC (Staphylococcus aureus [2]; Staphylococcus aureus, 358, 2 h): 0.4 µM | LD90 (Klebsiella pneumoniae [3]): 0.2 µM | MBC (Klebsiella pneumoniae [3]; Klebsiella pneumoniae, GF1, 2 h): 0.4 µM | LD90 (Enterococcus faecium [4]): 0.2 µM | MBC (Enterococcus faecium [4]; Enterococcus faecium, 356, 2 h): 0.8 µM | LD90 (Staphylococcus aureus [5]): 0.2 µM | MBC (Staphylococcus aureus [5]; Staphylococcus aureus, ATCC 43300, 2 h): 0.4 µM | Activity (Staphylococcus aureus [6]): Active | LD90 (Klebsiella pneumoniae [7]): 0.2 µM | MBC (Klebsiella pneumoniae [7]; Klebsiella pneumoniae, ATCC 700603, 2 h): 0.8 µM | Activity (Priestia megaterium [8]): Active | LD90 (Priestia megaterium [9]): 0.01 µM | MBC (Priestia megaterium [9]; Priestia megaterium, ATCC 14581, 2 h): 0.1 µM | LD90 (Enterococcus faecium [10]): 0.2 µM | MBC (Enterococcus faecium [10]; Enterococcus faecium, 354, 2 h): 0.4 µM | fold change (FC) (Escherichia coli [11]): 2 | LD90 (Enterococcus faecium [12]): 0.2 µM | MBC (Enterococcus faecium [12]; Enterococcus faecium, G70, 2 h): 0.4 µM | Activity [13]: Non-toxic | LD90 (Klebsiella pneumoniae [14]): 0.2 µM | MBC (Klebsiella pneumoniae [14]; Klebsiella pneumoniae, GF7, 2 h): 0.4 µM | LD90 (Staphylococcus aureus [15]): 0.05 µM | MBC (Staphylococcus aureus [15]; Staphylococcus aureus, ATCC 12600, 2 h): 0.4 µM | LD90 (Staphylococcus aureus [16]): 0.2 µM | MBC (Staphylococcus aureus [16]; Staphylococcus aureus, 2 h): 0.8 µM | fold change (FC) (Priestia megaterium [17]): 4 | LD90 (Escherichia coli [18]): 0.1 µM | MBC (Escherichia coli [18]; Escherichia coli, E4, 2 h): 0.4 µM | LD90 (Enterococcus faecium [19]): 0.2 µM | MBC (Enterococcus faecium [19]; Enterococcus faecium, G71, 2 h): 0.4 µM | LD90 (Escherichia coli [20]): 0.05 µM | MBC (Escherichia coli [20]; Escherichia coli, E9, 2 h): 0.2 µM | fold change (FC) (Staphylococcus aureus [21]): 4 | LD90 (Staphylococcus aureus [22]): 0.2 µM | MBC (Staphylococcus aureus [22]; Staphylococcus aureus, ATCC 33393, 2 h): 0.4 µM | LD90 (Escherichia coli [23]): 0.1 µM | MBC (Escherichia coli [23]; Escherichia coli, DH5[alpha], 2 h): 0.2 µM | Activity (Staphylococcus aureus [24]): Active | LD90 (Staphylococcus aureus [25]): 0.2 µM | MBC (Staphylococcus aureus [25]; Staphylococcus aureus, 344, 2 h): 0.8 µM
